Tests used:
[1] = substrate: CC1=CC(=O)c2ccccc2C1=O; test: Michaelis-Menten constant against human glutathione reductase
In short: (§1)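 Recombinant human or P. falciparum GR run as a quinone reductase without GSSG. Mix: 100 mM phosphate pH 7.0, 200 mM KCl, 100 μM NADPH, 1% DMSO, enzyme, and naphthoquinone at 10 levels from 10 to 400 μM. NADPH oxidation read at 340 nm (ε 6.22 mM⁻¹ cm⁻¹). Steady-state rates fitted to Michaelis–Menten by nonlinear regression to give Km and Vmax; kcat and kcat/Km calculated.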

[2] = compound: N[C@@H](CCC(=O)N[C@@H](CSSC[C@H](NC(=O)CC[C@H](N)C(=O)O)C(=O)NCC(=O)O)C(=O)NCC(=O)O)C(=O)O; test: Inhibitory concentration against glutathione reductase (In presence of NADPH); conditions: Plasmodium falciparum
[3] = substrate: CC1=CC(=O)c2ccccc2C1=O; test: Michaelis-Menten constant against Plasmodium falciparum glutathione reductase; in short: as §1

| Protein | Km [1] [µM] | Km [2] [µM] | Km [3] [µM] |
| --- | --- | --- | --- |
| Glutathione reductase, mitochondrial (Homo sapiens), P00390 (protein) MALLPRALSAGAGPSWRRAARAFRGFLLLLPEPAALTRALSRAMACRQEPQPQGPPPAAGAVASYDYLVIGGGSGGLASARRAAELGARAAVVESHKLGGTCVNVGCVPKKVMWNTAVHSEFMHDHADYGFPSCEGKFNWRVIKEKRDAYVSRLNAIYQNNLTKSHIEIIRGHAAFTSDPKPTIEVSGKKYTAPHILIATGGMPSTPHESQIPGASLGITSDGFFQLEELPGRSVIVGAGYIAVEMAGILSALGSKTSLMIRHDKVLRSFDSMISTNCTEELENAGVEVLKFSQVKEVKKTLSGLEVSMVTAVPGRLPVMTMIPDVDCLLWAIGRVPNTKDLSLNKLGIQTDDKGHIIVDEFQNTNVKGIYAVGDVCGKALLTPVAIAAGRKLAHRLFEYKEDSKLDYNNIPTVVFSHPPIGTVGLTEDEAIHKYGIENVKTYSTSFTPMYHAVTKRKTKCVMKMVCANKEEKVVGIHMQGLGCDEMLQGFAVAVKMGATKADFDNTVAIHPTSSEELVTLR | 31.2 | – | – |
| Glutathione reductase (Plasmodium falciparum 3D7), O15770 (protein) MYKHRYFHFFFFFFFFLVSTKIIRSFTFLNNNTNLSNPVYFKKKANMVYDLIVIGGGSGGMAAARRAARHNAKVALVEKSRLGGTCVNVGCVPKKIMFNAASVHDILENSRHYGFDTKFSFNLPLLVERRDKYIQRLNNIYRQNLSKDKVDLYEGTASFLSENRILIKGTKDNNNKDNGPLNEEILEGRNILIAVGNKPVFPPVKGIENTISSDEFFNIKESKKIGIVGSGYIAVELINVIKRLGIDSYIFARGNRILRKFDESVINVLENDMKKNNINIVTFADVVEIKKVSDKNLSIHLSDGRIYEHFDHVIYCVGRSPDTENLNLEKLNVETNNNYIVVDENQRTSVNNIYAVGDCCMVKKSKEIEDLNLLKLYNEETYLNKKENVTEDIFYNVQLTPVAINAGRLLADRLFLKKTRKTNYKLIPTVIFSHPPIGTIGLSEEAAIQIYGKENVKIYESKFTNLFFSVYDIEPELKEKTYLKLVCVGKDELIKGLHIIGLNADEIVQGFAVALKMNATKKDFDETIPIHPTAAEEFLTLQPWMK | – | 115 | 82.2 |
